Results: ChEMBL document CHEMBL4130485, “Inhibitors of Yellow Fever Virus replication based on 1,3,5-triphenyl-4,5-dihydropyrazole scaffold: Design, synthesis and antiviral evaluation” (Eur J Med Chem, 2017)

Tests used:
[1] = Selectivity index, ratio of CC50 for bovine MDBK cells to EC50 for Bovine viral diarrhea virus NADL ATCC VR 534; type: toxicity; settings: cattle, read-out: Ratio CC50/EC50
Procedure, shortened: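 Selectivity index calculated as MDBK CC50 divided by BVDV EC50, both by MTT.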

[2] = Cytotoxicity against golden hamster BHK21 cells assessed as decrease in cell viability after 72 hrs by MTT assay; type: cell-based, Mesocricetus auratus, BHK-21
Procedure, shortened: (§1)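 Uninfected MDBK (6×10^5 cells/mL, 10% horse serum) or BHK (1×10^6 cells/mL, 10% FBS) cells in MEM-Earle with serial compound dilutions at 37 °C, 5% CO2, run in parallel with the antiviral assays. Viability read by MTT after 72 h. CC50 by linear regression; mean of three determinations.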

[3] = tested on: Yellow fever virus; assay: Antiviral activity against Yellow fever virus 17D vaccine (Stamaril Pasteur J07B01) infected in golden hamster BHK21 cells assessed as protection against virus-induced cytopathic effect after 3 to 4 days by MTT assay; type: functional, organism-based; settings: BHK-21
Procedure, shortened: (§2)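 BHK-21 cells (MDBK for BVDV) seeded at 5×10^4 (BHK) or 3×10^4 (MDBK) cells/well and grown overnight to confluence. Infected at m.o.i. 0.01 in maintenance MEM-Earle with 0.5% inactivated FBS. Serial compound dilutions added 2 h later (final 100, 20, 4, 0.8 µM; DMSO ≤0.1%). Viability read by MTT after 3–4 days at 37 °C. EC50 obtained by linear regression against untreated controls; mean of three determinations.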

[4] = Selectivity index, ratio of CC50 for golden hamster BHK21 cells to EC50 for Yellow fever virus 17D; type: toxicity; settings: read-out: Ratio CC50/EC50
Procedure, shortened: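 Selectivity index calculated as BHK-21 CC50 divided by YFV EC50, both from MTT assays.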

[5] = tested on: dengue virus type 2; assay: Antiviral activity against Dengue virus type 2 clinical isolate infected in golden hamster BHK21 cells assessed as protection against virus-induced cytopathic effect after 3 to 4 days by MTT assay; type: functional, organism-based; settings: BHK-21; procedure, shortened: as §2
[6] = tested on: West Nile virus; assay: Antiviral activity against West Nile virus clinical isolate infected in golden hamster BHK21 cells assessed as protection against virus-induced cytopathic effect after 3 to 4 days by MTT assay; type: functional, organism-based; settings: BHK-21; procedure, shortened: as §2
[7] = Cytotoxicity against bovine MDBK cells assessed as decrease in cell viability after 72 hrs by MTT assay; type: cell-based, Bos taurus; settings: cattle; procedure, shortened: as §1
[8] = tested on: Bovine viral diarrhea virus 1; assay: Antiviral activity against Bovine viral diarrhea virus NADL ATCC VR 534 infected in bovine MDBK cells assessed as protection against virus-induced cytopathic effect after 3 to 4 days by MTT assay; type: functional, organism-based, Bovine viral diarrhea virus 1-NADL; settings: Bovine viral diarrhea virus isolates and strains, ATCC VR 534, MDBK; procedure, shortened: as §2
[9] = Cytotoxicity against human MT4 cells assessed as decrease in cell viability after 96 hrs by MTT assay; type: cell-based
Procedure, shortened: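 Exponentially growing MT-4 cells seeded at 1×10^5 cells/mL in RPMI-1640 with 10% FBS and incubated with serial compound dilutions at 37 °C, 5% CO2. Viability read by MTT after 96 h. CC50 by linear regression versus untreated controls.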

[10] = tested on: Human immunodeficiency virus 1; assay: Antiviral activity against HIV1 3B infected in human MT4 cells assessed as protection against virus-induced cytopathic effect after 4 days by MTT assay; type: functional, organism-based; settings: Human immunodeficiency virus 1, 3B, MT4, 96 h
Procedure, shortened: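 MT-4 cells (1×10^4/well) in RPMI with serial compound dilutions, infected with 100 CCID50 HIV-1 (m.o.i. 0.01). Viability read by MTT after 4 days at 37 °C. EC50 for 50% protection from cytopathicity obtained by linear regression versus untreated controls; mean of three determinations.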

[11] = tested on: Mammalian orthoreovirus 1; assay: Antiviral activity against Reovirus 1 infected in golden hamster BHK21 cells assessed as protection against virus-induced cytopathic effect after 3 to 4 days by MTT assay; type: functional, organism-based; settings: Mammalian orthoreovirus 1, BHK-21; procedure, shortened: as §2
[12] = Cytotoxicity against African green monkey Vero 76 cells assessed as decrease in cell viability after 48 to 96 hrs by MTT assay; type: cell-based; settings: chlorocebus sabaeus
Procedure, shortened: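 Vero 76 cells seeded at 5×10^5 cells/mL in D-MEM with 10% FBS and incubated with serial compound dilutions at 37 °C, 5% CO2. Viability read by MTT after 48–96 h. CC50 by linear regression versus untreated controls.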

[13] = Antiviral activity against Human enterovirus B Faulkner ATCC VR 185 infected in African green monkey Vero 76 cells assessed as protection against virus-induced cytopathic effect after 3 days by crystal violet staining-based plaque reduction assay; type: functional, cell-based; settings: Faulkner ATCC VR 185, Vero 76, 72 h
[14] = tested on: Enterovirus C; assay: Antiviral activity against Enterovirus C Sabin […] infected in African green monkey Vero 76 cells assessed as protection against virus-induced cytopathic effect after 2 days by crystal violet staining-based plaque reduction assay; type: functional, organism-based; settings: Vero 76, 48 h
[15] = tested on: Vaccinia virus; assay: Antiviral activity against Vaccinia virus Lister ATCC VR 1549 infected in African green monkey Vero 76 cells assessed as protection against virus-induced cytopathic effect after 3 days by crystal violet staining-based plaque reduction assay; type: functional, organism-based; settings: Orthopoxvirus vaccinia, ATCC VR 1549, Vero 76, 72 h
[16] = tested on: Human alphaherpesvirus 1; assay: Antiviral activity against Human herpesvirus 1 KOS ATCC VR 1493 infected in African green monkey Vero 76 cells assessed as protection against virus-induced cytopathic effect after 3 days by crystal violet staining-based plaque reduction assay; type: functional, organism-based; settings: Human alphaherpesvirus 1, KOS, Vero 76, 72 h
[17] = tested on: Vesicular stomatitis Indiana virus; assay: Antiviral activity against Vesicular stomatitis virus Indiana ATCC VR 158 infected in African green monkey Vero 76 cells assessed as protection against virus-induced cytopathic effect after 2 days by crystal violet staining-based plaque reduction assay; type: functional, organism-based; settings: ATCC VR 158, Vero 76, 48 h
[18] = tested on: Human orthopneumovirus; assay: Antiviral activity against Human respiratory syncytial virus A2 ATCC VR 1540 infected in African green monkey Vero 76 cells assessed as protection against virus-induced cytopathic effect after 5 days by crystal violet staining-based plaque reduction assay; type: functional, organism-based; settings: ATCC VR 1540, Vero 76, 120 h
[19] = tested on: Yellow fever virus; assay: Potency index, ratio of azauridine EC50 to compound EC50 for Yellow fever virus 17D vaccine (Stamaril Pasteur J07B01); type: functional
[20] = Selectivity index, ratio of CC50 for African green monkey Vero 76 cells to EC50 for Human coxsackievirus B5 Faulkner; type: toxicity; settings: read-out: Ratio CC50/EC50
Procedure, shortened: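 Selectivity index calculated as Vero 76 CC50 (MTT) divided by CVB-5 plaque-reduction EC50.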

Compound | selectivity ratio [1] | CC50 at 72 h [2] [µM] | EC50 [3] [µM] | selectivity ratio [4] | EC50 [5] [µM] | EC50 [6] [µM] | CC50 at 72 h [7] [µM] | EC50 [8] [µM] | CC50 at 96 h [9] [µM] | EC50 [10] [µM] | EC50 [11] [µM] | CC50 [12] [µM] | EC50 [13] [µM] | EC50 [14] [µM] | EC50 [15] [µM] | EC50 [16] [µM] | EC50 [17] [µM] | EC50 [18] [µM] | Ratio EC50 [19] | selectivity ratio [20]
NS(=O)(=O)c1ccc(N2N=C(c3ccc(OCc4ccccc4)cc3)CC2c2ccc(Cl)cc2)cc1 (stereo not drawn) | 3.6 | 15 to 16 | 1.9 | 7.9 | > 15 | > 15 | 16 | 4.5 | 70 | > 70 | > 16 | 82 | > 82 | > 82 | > 82 | > 82 | > 82 | > 82 | 10 | 
NS(=O)(=O)c1ccc(N2N=C(c3ccc(Oc4ccccc4)cc3)CC2c2ccc(F)cc2)cc1 (stereo not drawn) |  | 8 to 9 | 1.8 | 5 | > 9 | > 9 | 6 | > 6 | 33 | > 33 | > 8 | 25 | 6 | > 25 | > 25 | > 25 | > 25 | > 25 | 10 | 4.2
Cc1cc(CCCOc2c(C)cc(-c3noc(C(F)(F)F)n3)cc2C)on1 [PLECONARIL] |  |  |  |  |  |  |  |  |  |  |  | 83 | 0.005 | 2.7 |  |  |  |  |  | 16000
NC(=O)c1ncn([C@@H]2O[C@H](CO)[C@@H](O)[C@H]2O)n1 [RIBAVIRIN] | 3 |  |  |  |  |  | 62 | 20 |  |  |  | > 100 |  |  |  |  |  | 1.2 |  | 
NS(=O)(=O)c1ccc(N2N=C(c3ccccc3)CC2c2ccccc2Cl)cc1 (stereo not drawn) |  | 13 to 14 | 2.4 | 5.8 | > 14 | > 14 | 9 | > 9 | 44 | > 44 | > 13 | 26 | > 26 | > 26 | > 26 | > 26 | > 26 | > 26 | 10 | 
NS(=O)(=O)c1ccc(N2N=C(c3ccc(Oc4ccccc4)cc3)CC2c2cccc(Cl)c2)cc1 (stereo not drawn) |  | 9 to 10 | 2.2 | 4.5 | > 10 | > 10 | 6 | > 6 | 8 | > 8 | > 9 | 88 | > 88 | > 88 | > 88 | > 88 | > 88 | > 88 | 10 | 
